Experiments:
HEK293 = test: Cytotoxicity against HEK293 cells assessed as reduction in cell viability after 48 hrs by MTT assay; assay type: cell-based; conditions: human, hek293, 48 h
In short: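 HEK293 target cells were exposed to the compounds and viability was read by MTT assay.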

[1] = Selectivity index, ratio of CC50 for HEK293 cells to IC50 for Marburg virus envelope glycoprotein-mediated cell entry in rVSIV-deltaG-MarV-GP pseuotype virus infected HEK293 cells; assay type: toxicity; conditions: human, read-out: Ratio CC50/IC50
In short: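 Selectivity index is CC50 divided by IC50 against the MARV-GP pseudotype. CC50 came from an MTT assay on HEK293 cells. For IC50, HEK293 cells were infected with rVSIV-ΔG-MarV-GP with or without compound, across a low-toxicity concentration range chosen from CC50. The luciferase signal was read 24 h post-infection.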

[2] = Selectivity ratio of IC50 for Marburg virus envelope glycoprotein-mediated cell entry in rVSIV-deltaG-MarV-GP pseuotype virus infected HEK293 cells to IC50 for Vesicular stomatitis Indiana virus envelope glycoprotein-mediated cell entry in rVSIV-deltaG-G pseudotype virus infected HEK293 cells
In short: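 Specificity coefficient is IC50 for rVSIV-ΔG-MarV-GP divided by IC50 for rVSIV-ΔG-G. Each IC50 came from HEK293 cells infected with that pseudotype (same VSIV capsid, different glycoprotein) with or without compound, at low-toxicity concentrations. Transduced luciferase was measured 24 h post-infection.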

| Compound | CC50 (HEK293) [µM] | selectivity ratio [1] | Ratio IC50 [2] |
| --- | --- | --- | --- |
| COc1ccc(CCN(C)CCCC(C#N)(c2ccc(OC)c(OC)c2)C(C)C)cc1OC (configuration not stated) | 280 |  |  |
| CC1(C)[C@H]2CC[C@]1(C)[C@H](OC(=O)CN1CCCC1)C2 | 480 | 9 | 5 |
| CN1CCN(CC(=O)O[C@@H]2C[C@@H]3CC[C@@]2(C)C3(C)C)CC1 | 637 | 14 | 4 |
| CC1(C)[C@H]2CC[C@]1(C)[C@H](OC(=O)CCN1CCOCC1)C2 | 406 | 5 | 3 |
| CCN1CCN(CCC(=O)O[C@@H]2C[C@@H]3CC[C@@]2(C)C3(C)C)CC1 | 474 | 47 | 11 |
| CC1(C)[C@H]2CC[C@]1(C)[C@H](OC(=O)CN1CCOCC1)C2 | 1280 | 5 | 1 |
| CC1(C)[C@H]2CC[C@]1(C)[C@H](OC(=O)CCN1CCCCC1)C2 | 302 | 35 | 14 |
| CC1(C)[C@H]2CC[C@]1(C)[C@H](OC(=O)CCN1CCNCC1)C2 | 207 | 21 | 10 |
| CCN1CCN(CC(=O)O[C@@H]2C[C@@H]3CC[C@@]2(C)C3(C)C)CC1 | 859 | 29 | 15 |
| CC1(C)[C@H]2CC[C@]1(C)[C@H](OC(=O)CCN1CCCC1)C2 | 684 | 59 | 2 |
| CC1(C)[C@H]2CC[C@]1(C)[C@H](OC(=O)CN1CCCCC1)C2 | 321 | 4 | 1 |
| CC1(C)[C@H]2CC[C@]1(C)[C@H](O)C2 [(-)-BORNEOL] | > 3000 | > 14 | > 3 |
| CC1CCN(CC(=O)O[C@@H]2C[C@@H]3CC[C@@]2(C)C3(C)C)CC1 | 240 | 9 | 3 |
| CC1(C)[C@H]2CC[C@]1(C)[C@H](OC(=O)CN1CCNCC1)C2 | 361 | 18 | 3 |
| CCCCN(CCCC)CCC(=O)O[C@@H]1C[C@@H]2CC[C@@]1(C)C2(C)C | 86 | 15 | 8 |
| CCCCN(CCCC)CC(=O)O[C@@H]1C[C@@H]2CC[C@@]1(C)C2(C)C | 73 | 6 | 2 |
| CC1CCN(CCC(=O)O[C@@H]2C[C@@H]3CC[C@@]2(C)C3(C)C)CC1 | 215 | 60 | 34 |
| CN1CCN(CCC(=O)O[C@@H]2C[C@@H]3CC[C@@]2(C)C3(C)C)CC1 | 421 | 20 | 16 |
